According to ChEMBL document CHEMBL1142819, “Synthesis of benzoyl phenyl benzoates as effective inhibitors for phospholipase A2 and hyaluronidase enzymes” (Bioorg Med Chem Lett, 2005):
Calls of active or inactive are those of the source. No cut-off for these calls is given here.

Legend:
[1] = In vitro Inhibitory concentration against phospholipase A2 activity of synovial fluid; set-up: species or system Homo sapiens
[2] = target: T1, Basic phospholipase A2 1 (Naja melanoleuca, UniProt P00599); test: In vitro inhibitory concentration against phospholipase A2 of Naja melanoleuca venom
T1 sequence (P00599 whole entry): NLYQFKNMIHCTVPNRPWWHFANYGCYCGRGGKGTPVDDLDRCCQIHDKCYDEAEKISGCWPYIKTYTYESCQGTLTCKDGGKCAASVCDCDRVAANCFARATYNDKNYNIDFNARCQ

[3] = system: Naja naja; test: Percent inhibition of hyaluronidase from Naja naja naja venom; set-up: concentration or dose not given beside the values; settings: concentration not given here
[4] = system: Mus musculus; test: Edema ratio expressed as weight of edematous leg to 100/weight of normal leg in mice upon injection of 300 uM compound preincubated with 1 ug phospholipase A2 of Synovial fluid at 37 C for 1 hr into the mice foot pads; type: functional
Method in brief: (§1)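 Each PLA2 enzyme (1 µg) was preincubated with compound (300 µM) at 37 °C for 1 h, then injected into the right hind footpad of mice (22–24 g) in saline. The left footpad received saline as control. After 45 min the mice were killed, and both legs were cut at the ankle and weighed. Edema ratio = edematous leg weight × 100 / normal leg weight. Results given as mean SD (n = 4); Student's t test, P < 0.05.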

[5] = target: Acidic phospholipase A2 EC-I (Echis carinatus, UniProt Q7T3S7); test: In vitro inhibitory concentration against phospholipase A2 of Echis carinatus venom
[6] = system: Protobothrops elegans; test: Percent inhibition of hyaluronidase from Trimeresurus elegans venom; set-up: concentration or dose not given beside the values; settings: concentration not given here
[7] = target: T2, Basic phospholipase A2 PLA-A (Trimeresurus flavoviridis, UniProt P59264); test: In vitro inhibitory concentration against phospholipase A2 of Trimeresurus flavoviridis venom; set-up: species or system Protobothrops flavoviridis
T2 sequence (P59264 whole entry): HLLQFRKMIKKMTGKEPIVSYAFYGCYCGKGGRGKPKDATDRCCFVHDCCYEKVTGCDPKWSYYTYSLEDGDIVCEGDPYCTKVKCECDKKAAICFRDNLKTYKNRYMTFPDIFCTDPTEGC

[8] = system: Daboia russelii russelii; test: Percent inhibition of hyaluronidase from Vipera russelli russelli venom; NI = No inhibition
[9] = system: Mus musculus; test: Edema ratio expressed as weight of edematous leg to 100/weight of normal leg in mice upon injection of 300 uM compound pre-incubated with 1 ug phospholipase A2 of Naja melanoleuca at 37 degree C for 1 h into mice foot pads; type: functional; method in brief: as §1
[10] = system: Naja melanoleuca; test: Percent inhibition of hyaluronidase from Naja melanoleuca venom; NI = No inhibition
[11] = system: Daboia russelii russelii; test: Percent inhibition of hyaluronidase from Vipera russelli russelli venom; set-up: concentration or dose not given beside the values; settings: concentration not given here
[12] = system: Naja naja; test: Percent inhibition of hyaluronidase from Naja naja naja venom; NI = No inhibition
[13] = system: Mus musculus; test: Edema ratio expressed as weight of edematous leg to 100/weight of normal leg in mice upon injection of 300 uM compound preincubated with 1 ug phospholipase A2 of Trimeresurus flavoviridis at 37 C for 1 hr into the mice foot pads; type: functional; method in brief: as §1
[14] = system: Mus musculus; test: Edema ratio expressed as weight of edematous leg to 100/weight of normal leg in mice upon injection of 300 uM compound pre-incubated with 1 ug phospholipase A2 of Echis carinatus at 37 C for 1 h into the mice foot pads; type: functional; method in brief: as §1
[15] = system: Protobothrops elegans; test: Percent inhibition of hyaluronidase from Trimeresurus elegans venom; NI = No inhibition

Sequence of Acidic phospholipase A2 EC-I (Q7T3S7 17-136 limits assumed): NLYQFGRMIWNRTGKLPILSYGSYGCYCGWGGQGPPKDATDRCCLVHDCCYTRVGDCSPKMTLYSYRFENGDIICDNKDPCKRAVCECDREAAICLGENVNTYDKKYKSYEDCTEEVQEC

**Q.** What does the source list for `Cc1ccc(OC(=O)c2ccccc2C)c(C(=O)c2ccccc2C)c1`?
**A.** IC50 [1]: 86 µM; IC50 [2]: 98 µM; inhibition [3]: 58.7%; Ratio [4]: 106; IC50 [5]: 105 µM; inhibition [6]: 42.4%; IC50 [7]: 139 µM; inhibition [8]: inactive; Ratio [9]: 102

**Q.** What does the source list for `Cc1ccc(C(=O)Oc2ccc(C)cc2C(=O)c2ccc(C)cc2)cc1`?
**A.** IC50 [1]: 123 µM; IC50 [2]: 57 µM; inhibition [10]: inactive; inhibition [3]: 69.3%; inhibition [11]: 46%; IC50 [5]: 96 µM; inhibition [6]: 76.8%; IC50 [7]: 108 µM; Ratio [9]: 103

**Q.** Which IC50 [2] does the source give for `C[C@H]1[C@H](C)CC[C@]2(C(=O)O)CC[C@]3(C)C(=CC[C@@H]4[C@@]5(C)CC[C@H](O)C(C)(C)[C@@H]5CC[C@]43C)[C@H]12` [URSOLIC ACID] here?
**A.** 2.9 µM

**Q.** What about the IC50 [5] of the same molecule?
**A.** 2.3 µM

**Q.** Which IC50 [1] does the source give for `Cc1ccc(C(=O)Oc2ccc(C(=O)c3ccccc3C)cc2C)cc1` here?
**A.** 56 µM

**Q.** What about the IC50 [2] of the same molecule?
**A.** 73 µM

**Q.** What about the inhibition [3] of the same molecule?
**A.** 42.4%

**Q.** And the inhibition [11]?
**A.** 36.9%

**Q.** And the Ratio [4]?
**A.** 101

**Q.** What about the IC50 [5] of the same molecule?
**A.** 87 µM

**Q.** And the inhibition [6]?
**A.** 48.9%

**Q.** What about the IC50 [7] of the same molecule?
**A.** 75 µM

**Q.** What does the source list for `Cc1cc(C(=O)c2cccc(Cl)c2Cl)ccc1OC(=O)c1ccccc1`?
**A.** IC50 [1]: 156 µM; IC50 [2]: 132 µM; inhibition [12]: inactive; inhibition [11]: 26.2%; IC50 [5]: 112 µM; inhibition [6]: 33.1%; IC50 [7]: 89 µM

**Q.** Which results are given for `O=C(Oc1ccc(Cl)cc1C(=O)c1cccc(Cl)c1Cl)c1ccccc1`?
**A.** IC50 [1]: 32 µM; IC50 [2]: 53 µM; Ratio [13]: 105; inhibition [3]: 85.3%; inhibition [11]: 71.6%; Ratio [4]: 102; Ratio [14]: 103; IC50 [5]: 40 µM; inhibition [6]: 76.8%; IC50 [7]: 46 µM; Ratio [9]: 104

**Q.** For `Cc1ccc(OC(=O)c2cccc(Cl)c2)c(C(=O)c2cccc(Cl)c2)c1`, which IC50 [1] is on record?
**A.** 2.5 µM

**Q.** What about the IC50 [2] of the same molecule?
**A.** 2.9 µM

**Q.** And the Ratio [13]?
**A.** 102

**Q.** And the inhibition [3]?
**A.** 89.3%

**Q.** What about the inhibition [11] of the same molecule?
**A.** 87.8%

**Q.** What about the Ratio [4] of the same molecule?
**A.** 101

**Q.** What about the Ratio [14] of the same molecule?
**A.** 101

**Q.** What about the IC50 [5] of the same molecule?
**A.** 2.3 µM

**Q.** And the inhibition [6]?
**A.** 92.5%

**Q.** What about the IC50 [7] of the same molecule?
**A.** 2.5 µM

**Q.** And the Ratio [9]?
**A.** 101

**Q.** What does the source list for `Cc1ccc(OC(=O)c2ccccc2)c(C(=O)c2ccccc2)c1`?
**A.** IC50 [1]: 46 µM; IC50 [2]: 60 µM; Ratio [13]: 105; inhibition [10]: inactive; inhibition [3]: 13.9%; inhibition [11]: 28.2%; Ratio [4]: 109; inhibition [15]: inactive; IC50 [5]: 94 µM; IC50 [7]: 69 µM
